Assay results: publication PMC2947195 (Biochemical Journal, 2010)
Substitutions are numbered along the chain they refer to.

What was measured:
Type in all cases: cell-based
wt hRFC = target: T1, wt hRFC (Homo sapiens, UniProt P41440); assay: [3H]MTX transport kinetics
T1 sequence (P41440 1-591): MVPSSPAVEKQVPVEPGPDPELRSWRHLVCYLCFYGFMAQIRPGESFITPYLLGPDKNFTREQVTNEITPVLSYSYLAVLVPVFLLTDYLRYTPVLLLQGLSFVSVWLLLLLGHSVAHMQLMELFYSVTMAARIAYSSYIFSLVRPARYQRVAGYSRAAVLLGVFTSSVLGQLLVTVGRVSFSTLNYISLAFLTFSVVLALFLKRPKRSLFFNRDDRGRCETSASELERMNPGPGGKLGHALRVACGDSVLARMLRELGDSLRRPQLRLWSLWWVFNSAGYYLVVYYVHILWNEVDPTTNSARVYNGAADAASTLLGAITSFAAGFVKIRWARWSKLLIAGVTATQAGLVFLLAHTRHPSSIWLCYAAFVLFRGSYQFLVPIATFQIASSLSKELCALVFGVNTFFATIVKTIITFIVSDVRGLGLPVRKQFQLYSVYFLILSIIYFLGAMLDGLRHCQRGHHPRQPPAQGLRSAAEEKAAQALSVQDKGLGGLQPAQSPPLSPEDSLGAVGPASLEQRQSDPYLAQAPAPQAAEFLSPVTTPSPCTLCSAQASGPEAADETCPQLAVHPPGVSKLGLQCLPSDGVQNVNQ
How it was run: (§1)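 Human hRFC-null K500E (K562 subline) cells were electroporated (155 V, 1000 μF) with wt or Ser313-mutant hRFC. Stable clones were selected in soft agar with G418 (1 mg/ml). [3H]MTX uptake was measured over 180 s in HBSS at 37 °C in a shaking water bath and expressed as pmol/mg protein (Lowry). Kt and Vmax came from Lineweaver–Burk plots, with Vmax normalized to densitometric Western blot hRFC levels. Three experiments, means±S.E.M.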

cl-N6/C6 hRFC = target: T2, cl-N6/C6 hRFC (Homo sapiens, UniProt P41440, C220S/C246S/C30S/C33S/C365S/C396S/C458S); assay: [3H]MTX uptake in R5 HeLa cells co-transfected with cysteine-less half-molecules; details: 0.5 μM [3H]MTX
T2 sequence (P41440 1-591 C30S/C33S/C220S): T1 sequence (P41440 1-591) with C30S, C33S, C220S
T2 sequence (P41440 227-537 C246S/C365S/C396S/C458S limits assumed): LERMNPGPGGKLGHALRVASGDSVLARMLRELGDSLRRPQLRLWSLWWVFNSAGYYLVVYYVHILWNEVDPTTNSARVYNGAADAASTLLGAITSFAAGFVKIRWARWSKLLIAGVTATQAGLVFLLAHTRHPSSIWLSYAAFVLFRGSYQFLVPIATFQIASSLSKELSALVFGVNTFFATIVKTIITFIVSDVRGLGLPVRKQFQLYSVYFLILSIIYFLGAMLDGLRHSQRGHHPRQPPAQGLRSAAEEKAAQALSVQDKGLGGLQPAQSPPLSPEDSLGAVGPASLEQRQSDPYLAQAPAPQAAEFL

S313A hRFC = target: T3, S313A hRFC (Homo sapiens, UniProt P41440, S313A); assay: [3H]MTX transport kinetics
T3 sequence (P41440 1-591 S313A): T1 sequence (P41440 1-591) with S313A
How it was run: as §1

[1] = K500E stable transfectant, mean±S.E.M., n=3
[2] = Vmax normalized to relative hRFC level on Western blots

How did the “Vmax (normalized)/Kt” value (wt hRFC) turn out when `CN(Cc1cnc2nc(N)nc(N)c2n1)c1ccc(C(=O)N[C@@H](CCC(=O)O)C(=O)O)cc1` [MTX, methotrexate] was run?
Its value is 2.44.

And the Kt (wt hRFC; [1])?
The Kt was 1.89 ± 0.43 µM.

And the “Normalized Vmax” value (wt hRFC; [2])?
The value was 4.62±0.37.

And the “MTX uptake relative to residual level in R5 cells” value (cl-N6/C6 hRFC)?
Its value is ~ 3 fold.

And the “decrease of MTX transport compared with wt-N6/C6” value (cl-N6/C6 hRFC)?
The value was ~ 40%.

What about the “Vmax (normalized)/Kt” value (S313A hRFC) of the same molecule?
Its value is 0.18.

And the Kt (S313A hRFC; [1])?
Its Kt is 2.26 ± 0.44 µM.

What about the “Normalized Vmax” value (S313A hRFC; [2]) of the same molecule?
Its value is 0.41±0.03.
